Blank lines part the entries; values can stand above or below the compound they belong to. Activity calls are given as the source filed them. The rule behind the calls is not given here.
What was measured:
[1] = target: T1, Endothelial lipase (Mus musculus, UniProt Q9WVG5); test: Inhibition of mouse EL expressed in HEK293 cells using PED-A1 as substrate by spectrophotometry; format: cell-based
T1 sequence (Q9WVG5 whole entry): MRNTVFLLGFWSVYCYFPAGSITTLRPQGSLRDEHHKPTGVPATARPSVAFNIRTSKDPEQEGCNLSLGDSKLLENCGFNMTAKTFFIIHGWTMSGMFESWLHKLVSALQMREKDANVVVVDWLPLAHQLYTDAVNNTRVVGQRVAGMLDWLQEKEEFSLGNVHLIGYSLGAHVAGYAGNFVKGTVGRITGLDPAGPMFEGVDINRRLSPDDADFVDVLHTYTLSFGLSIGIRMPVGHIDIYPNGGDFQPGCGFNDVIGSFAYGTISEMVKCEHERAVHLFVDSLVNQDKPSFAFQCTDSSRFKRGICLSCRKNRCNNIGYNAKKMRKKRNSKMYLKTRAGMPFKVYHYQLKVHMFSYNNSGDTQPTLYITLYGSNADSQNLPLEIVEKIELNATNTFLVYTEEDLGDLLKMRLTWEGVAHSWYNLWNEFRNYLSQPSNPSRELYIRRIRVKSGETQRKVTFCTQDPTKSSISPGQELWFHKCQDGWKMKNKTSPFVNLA

[2] = target: T2, Endothelial lipase (Homo sapiens, UniProt Q9Y5X9); test: (§1) Time dependent inhibition of human EL (19 to 500) expressed in HEK293 cells using PED-A1 as substrate by spectrophotometry; format: cell-based
T2 sequence (Q9Y5X9 whole entry): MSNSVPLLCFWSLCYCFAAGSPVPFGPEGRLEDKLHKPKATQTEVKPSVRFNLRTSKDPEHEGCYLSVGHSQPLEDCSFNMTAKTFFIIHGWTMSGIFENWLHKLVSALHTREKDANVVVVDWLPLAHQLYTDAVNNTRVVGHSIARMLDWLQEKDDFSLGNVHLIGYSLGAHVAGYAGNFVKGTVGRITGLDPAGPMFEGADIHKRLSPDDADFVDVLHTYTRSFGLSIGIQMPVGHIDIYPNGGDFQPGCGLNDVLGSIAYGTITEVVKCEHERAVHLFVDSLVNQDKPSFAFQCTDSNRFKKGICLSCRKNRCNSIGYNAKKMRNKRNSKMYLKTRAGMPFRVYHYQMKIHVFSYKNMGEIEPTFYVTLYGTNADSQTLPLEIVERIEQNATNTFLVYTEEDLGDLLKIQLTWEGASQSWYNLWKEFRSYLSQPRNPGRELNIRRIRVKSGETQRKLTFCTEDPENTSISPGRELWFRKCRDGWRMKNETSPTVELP

[3] = tested on: Mus musculus; test: Increase in plasma HDL-C level in C57BL/6J HL-/- mouse at 30 mg/kg, ip administered for 2 days followed by a dose on 3rd day morning measured 1 hr post last dose relative to vehicle-treated control; format: functional; details: route intraperitoneal
Procedure, shortened: (§2)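 C57BL/6J HL-/- (hepatic lipase knockout) mice dosed intraperitoneally with compound or vehicle for three days, at 10, 30 and 100 mg/kg. Plasma lipoproteins, including HDL-C, measured 1 h after the last dose. Percent increase is calculated against vehicle-treated controls, with significance testing between groups.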

[4] = tested on: Mus musculus; test: Inhibition of EL in C57BL/6J HL-/- mouse assessed as elevated plasma HDL-C level at 30 to 100 mg/kg, ip bid for 2 days followed by a dose on 3rd day morning measured 1 hr post last dose; format: functional, organism-based; procedure, shortened: as §2
[5] = tested on: Mus musculus; test: Increase in plasma HDL-C level in C57BL/6J HL-/- mouse at 100 mg/kg, ip administered for 2 days followed by a dose on 3rd day morning measured 1 hr post last dose relative to vehicle-treated control; format: functional; details: route intraperitoneal; procedure, shortened: as §2
[6] = tested on: Plasma; test: Plasma concentration in ip dosed C57BL/6J HL-/- mouse administered for 3 days measured 1 hr post last dose; format: ADME, organism-based; details: in vivo
Procedure, shortened: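 In HL-/- mice given intraperitoneal doses (10, 30, 100 mg/kg) for three days, plasma compound concentrations were measured 1 h after the final dose. In individual animals, these were correlated with plasma HDL-C and phospholipids.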

[7] = target: T3, Hepatic triacylglycerol lipase (Homo sapiens, UniProt P11150); test: Inhibition of human HL expressed in HEK293 cells using PED-A1 as substrate by spectrophotometry
T3 sequence (P11150 whole entry): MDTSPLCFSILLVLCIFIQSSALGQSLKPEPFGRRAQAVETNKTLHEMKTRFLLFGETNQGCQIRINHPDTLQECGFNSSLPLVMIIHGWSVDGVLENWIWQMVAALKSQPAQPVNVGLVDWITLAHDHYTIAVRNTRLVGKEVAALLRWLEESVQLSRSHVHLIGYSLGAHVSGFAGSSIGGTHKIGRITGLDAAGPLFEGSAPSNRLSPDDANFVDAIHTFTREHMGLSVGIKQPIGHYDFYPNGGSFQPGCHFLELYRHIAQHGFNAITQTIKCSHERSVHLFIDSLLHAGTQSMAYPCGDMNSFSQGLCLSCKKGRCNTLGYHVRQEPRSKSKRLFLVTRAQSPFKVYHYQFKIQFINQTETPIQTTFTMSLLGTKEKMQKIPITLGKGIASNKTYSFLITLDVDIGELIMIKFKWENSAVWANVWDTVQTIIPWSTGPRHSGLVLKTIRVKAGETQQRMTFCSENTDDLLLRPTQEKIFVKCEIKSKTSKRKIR

[8] = target: T4, Endothelial lipase (Homo sapiens) (UniProt Q9Y5X9); test: as §1; format: cell-based
T4 sequence (whole entry): T2 sequence (Q9Y5X9 whole entry)

[9] = target: Endothelial lipase (Mus musculus) (UniProt Q9WVG5); test: Inhibition of EL in C57BL/6J HL-/- mouse assessed as elevated plasma phospholipid level at 30 to 100 mg/kg, ip bid for 2 days followed by a dose on 3rd day morning measured 1 hr post last dose
[10] = target: T5, Lipoprotein lipase (Homo sapiens, UniProt P06858); test: Inhibition of human LPL expressed in HEK293 cells using PED-A1 as substrate by spectrophotometry
T5 sequence (P06858 whole entry): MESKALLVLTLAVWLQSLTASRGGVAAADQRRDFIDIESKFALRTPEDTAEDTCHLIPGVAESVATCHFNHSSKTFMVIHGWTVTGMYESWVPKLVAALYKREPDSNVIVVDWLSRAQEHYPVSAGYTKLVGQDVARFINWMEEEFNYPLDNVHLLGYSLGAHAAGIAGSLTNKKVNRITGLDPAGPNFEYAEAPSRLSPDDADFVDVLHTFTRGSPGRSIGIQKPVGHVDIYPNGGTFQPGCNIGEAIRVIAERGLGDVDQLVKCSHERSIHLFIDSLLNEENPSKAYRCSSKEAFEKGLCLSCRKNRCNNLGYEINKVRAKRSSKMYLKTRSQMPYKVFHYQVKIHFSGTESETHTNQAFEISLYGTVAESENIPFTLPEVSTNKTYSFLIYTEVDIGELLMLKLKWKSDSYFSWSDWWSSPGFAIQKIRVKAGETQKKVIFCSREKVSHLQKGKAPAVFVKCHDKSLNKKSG

[11] = tested on: Mus musculus; test: Increase in plasma HDL-C level in C57BL/6J mouse at 100 mg/kg, ip administered for 2 days followed by a dose on 3rd day morning measured 1 hr post last dose relative to vehicle-treated control; format: functional; details: route intraperitoneal
Procedure, shortened: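 C57BL/6J mice given vehicle or compound intraperitoneally, five doses over three days; plasma HDL-C measured 1 h after the last dose. Tested at 100 mg/kg. Change is expressed relative to vehicle controls, as means ± SD, n = 8 per group, with significance tested against the vehicle group.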

IC50 [1]: > 33000 nM
SMILES: O=C(NCCCCCCc1ccccc1)OCc1ccccc1F

IC50 [2]: 23 nM
SMILES: O=C(NCCCCCOc1cc(F)cc(F)c1)SCc1nnc(-c2ccccc2)o1

IC50 [1]: 470 nM
SMILES: O=C(NCCCCCCc1ccccc1)Oc1ccccc1F

Drug uptake [6]: Dose-dependent effect
IC50 [1]: 680 nM
IC50 [7]: 1360 nM
inhibition [8]: Active
IC50 [10]: 1690 nM
SMILES: O=C(NCCCCCCc1ccccc1)SCc1ccccc1F
Activity [3]: 23%
Activity [4]: Active
Activity [5]: 77%
Activity [9]: Active
Activity [11]: 37%

Source: ChEMBL document CHEMBL2380223, “A thiocarbamate inhibitor of endothelial lipase raises HDL cholesterol levels in mice” (Bioorg Med Chem Lett, 2013)
